Source: PubChem BioAssay AID804 (SRMLSC, 2007)
The campaign covered roughly 140,000 compounds. About 710 (0.51%) were called active.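 Rule for the calls: active = inhibition above a set limit, 3 SD over the mean compound inhibition (cut at about 44% in these data); inactive = the rest.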 Many of the other results were omitted from the sample, so actives are more common in it than they were.

assay: BB579 yeast growth reduction, restrictive medium – S. cerevisiae, yeast lifespan-shortening project, primary screen (AID 804); settings: OD615, 48 h, at 10 µM, active compounds read high
Outline: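 Assay system: S. cerevisiae DeaD strain BB579 yeast. Medium: CSMM-D restrictive synthetic medium containing dextrose (glucose). Times: 4 h cell preincubation, 48 h compound exposure, 30 °C humidified. Signal: OD615 turbidity measurement. Benchmarks: positive control amphotericin B 10 µg/mL.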

| SMILES | inhibition |
| --- | --- |
| Cc1cc(Br)ccc1NC(=O)C1CCCO1 (stereo not given) | -21.5% (inactive) |
| CCOC(=O)c1cnc(-n2nc(C)cc2C)nc1-n1nc(C)cc1C | -33.3% (inactive) |
| COc1ccc([C@H]2[C@H](C(C)=O)N3N=Cc4ccccc4C3C23C(=O)OC(C)(C)OC3=O)cc1 (stereo not given in full) | -14.6% (inactive) |
| Cn1c(-c2ccco2)nc2cc3ccccc3cc21 | 60.5% (active) |
| Cc1c(C=O)c2ccccn2c1C(=O)c1ccncc1 | 43.9% (active) |
| CC(CNc1ccc([N+](=O)[O-])c2cccnc12)Nc1c([N+](=O)[O-])cc(C(F)(F)F)cc1[N+](=O)[O-] (stereo not given) | -23.5% (inactive) |
| CNC(=O)c1cc2c(ccc3ccccc32)oc1=N | 87% (active) |
| O=C(CNCc1ccc(F)cc1)Nc1ccccc1-c1ccccc1 | -20.9% (inactive) |
| CCn1ncc(CNC(=O)C2(C)CC2(Br)Br)c1C (stereo not given) | -38.8% (inactive) |
| CCN1CCN(C(c2cccnc2)c2cc(Cl)c3cccnc3c2O)CC1 (stereo not given) | 6.22% (inactive) |
| Cc1ccc(Cl)cc1N1CCN(C(=O)c2cccc3c(=O)c(C)c(-c4ccccc4)oc23)CC1 | -11.9% (inactive) |
| C=CCN(CC=C)S(=O)(=O)c1ccc(C(=O)Nc2nc3c(s2)CCc2ccccc2-3)cc1 | -67.9% (inactive) |
| Nc1nc(NC(=O)/C=C/c2ccccc2)nn1-c1ccccc1 | -11.2% (inactive) |
| COC(=O)c1ccc(C(=O)OC)c(NC(=S)N2CCN(c3ccc(F)cc3)CC2)c1 | -49.1% (inactive) |
| CC1(C)CC(=O)C(N=Nc2ccc(S(=O)(=O)N3CCCCCC3)cc2)=C(O)C1 | -5.4% (inactive) |
| CCCCOc1ccc(C(=O)NCC(=O)OCC(=O)N2CCN(S(=O)(=O)c3ccc(C)cc3C)CC2)cc1 | -38.7% (inactive) |
| COc1ccc(-c2[nH]ncc2/C=N/NC(=O)c2cc(Br)ccc2O)c(OC)c1 | -15.9% (inactive) |
| CC1CN/C(=C\C(=O)c2ccc(Br)cc2)C(=O)N1 (stereo not given) | -42.4% (inactive) |
| CNc1ccc(NC(C)=O)cc1[N+](=O)[O-] | -4.52% (inactive) |
| O=C1Nc2ccccc2C12Nc1ccccc1S2 (stereo not given) | -30.7% (inactive) |
| COc1cc(/C=C2\SC(=S)N(Nc3ncc(C(F)(F)F)cc3Cl)C2=O)cc(OC)c1OC | -16.3% (inactive) |
| Cc1c(Cl)cccc1NC(=O)Nc1ccc(C(=O)N2CCCC2)cc1 | -7.32% (inactive) |
| CN(c1nc2ccccc2n2c(-c3ccco3)nnc12)S(=O)(=O)c1ccccc1 | -17.9% (inactive) |
| CCCc1cc(-c2nc(-c3ccc(C)cc3)cs2)ccn1 | 6.88% (inactive) |
| COc1cc(Br)cc(/C=N/c2ncn[nH]2)c1O | 54.7% (active) |

| SMILES | inhibition |
| --- | --- |
| CCc1c(C)sc(NC(=O)/C=C/c2ccc3c(c2)OCO3)c1C(=O)OC | -27.2% (inactive) |
| CCOC(=O)c1cnc(-n2nc(C)cc2C)nc1NNc1cc(C)nc(-c2ccccc2)n1 | 63.6% (active) |
| Cc1cccc(NC(=S)N(CCN(C)C)C(C)c2ccco2)c1 (stereo not given) | -21.1% (inactive) |
| CCOc1cc(N2CCOCC2)c(OCC)cc1NC(=O)COC(=O)[C@H](Cc1c[nH]c2ccccc12)NC(C)=O | -16% (inactive) |
| COc1ccccc1CNC(=O)CN1CCC(n2cnc3cc(F)ccc32)CC1 | -21.9% (inactive) |
| O=C(COC(=O)c1cc(-c2cccs2)nn1-c1ccccc1)Nc1cc([N+](=O)[O-])ccc1Cl | -30.3% (inactive) |
| O=C(/C=C\c1ccc2c(c1)OCO2)NC1(C(=O)Nc2ccc3c(c2)OCCO3)CCCCC1 | 9.33% (inactive) |
| N#C/C(=C\c1ccccc1C(F)(F)F)C(=O)Nc1ccccc1F | 4.84% (inactive) |
| CCc1cccc(CC)c1NC(=S)NCc1ccc2[nH]c(C)cc2c1 | 54.3% (active) |
| NS(=O)(=O)c1ccc(N=Cc2ccc(Br)s2)cc1 | -15% (inactive) |
| O=C(COC(=O)/C=C/c1cccc(Cl)c1)NCCc1ccccc1 | -16.6% (inactive) |
| Cc1ccc(OCC(=O)Nc2ccccc2Sc2ccc(Cl)cc2)c([N+](=O)[O-])n1 | -29.5% (inactive) |
| Cc1cc(C(=O)OC(C)C(=O)Nc2cccc(S(=O)(=O)N3CCOCC3)c2)c(C)o1 (stereo not given) | -42.7% (inactive) |
| COc1ccc2nc(Nc3nc(-c4cc5ccccc5oc4=O)cs3)sc2c1 | -1.96% (inactive) |
| O=C(Nc1cccc(F)c1)c1coc(=O)c(Br)c1 | -16.6% (inactive) |
| CCc1cc(C(N)=O)c(NC(=O)c2ccc(OC)cc2)s1 | 13.8% (inactive) |
| COc1ccc(C(=O)NC(=S)NNC(=O)CCc2ccccc2)cc1 | -10.9% (inactive) |
| Cn1c(CNC(=O)c2ccccc2F)nnc1SCc1ccc(F)cc1 | 6.65% (inactive) |
| O=C(Cc1ccc(Cl)c(Cl)c1)Nc1ccc(SC(F)F)cc1 | -39.5% (inactive) |
| CC(=O)c1c(N2CCN(c3ccc(F)cc3)CC2)nc(=S)n(-c2ccccc2)c1C | -54.2% (inactive) |
| S=C(NCc1ccc(Cl)cc1)NC12CC3CC(CC(C3)C1)C2 | 50% (active) |
| CC(=O)NC1=NN(C(C)=O)C(C)(c2ccc(C)cc2)S1 (stereo not given) | -33.1% (inactive) |
| CC(C)CNC(=S)Nc1ccc(F)cc1 | 14.5% (inactive) |
| Clc1cccc(CN2COc3c(cc(Cl)c4cccnc34)C2)c1 | 99.4% (active) |
| Cc1ccc(NC(=O)COC(=O)CCc2nc3ccccc3n2-c2ccccc2)c(C)c1 | -45.6% (inactive) |
